This is a sample that favours compounds with a hit; in the whole collection about 2.5% have one here.
mABHD4 FP: ABHD4 inhibitors, primary screen, biochemical, fluorescence polarization, mouse. hit rate 0.54% among 370,000. (Lyso)-N-acylphosphatidylethanolamine lipase (Mus musculus), Q8VD66. AID 720543, 2013. inhibition, % at 8.92 µM. purified mABHD4, FP-Rh probe fluorescence polarization;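 active = inhibition exceeding the mean over every tested compound plus 3 SD, cut at about 30% in these data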;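 also: 0% = plate median of compound wells and 100% = S159A mutant with DMSO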
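System: mouse ABHD4 enzyme, wild type / Medium: HEPES pH 7.0, NaCl, Pluronic buffer / Reagent: FP-Rh activity-based fluorescent probe / Control set: S159A mutant high control, sample median low control / Detection: fluorescence polarization with parallel and perpendicular emission, 525/598 nm / Schedule: 45 min + 60 min at 25 °C / Compound dosing: 8.92 µM, single dose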
HTRA1 inh: HTRA1 serine protease inhibitors, primary screen, biochemical, fluorescence polarization, HTS | recombinant HTRA1, FP-rhodamine activity-based probe | AID 504803, 2011 | hit rate 0.5% among 340,000 | inhibition, % at 5.96 µM; in the data active = inhibition above about 36%;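 also: 0% = enzyme with DMSO and 100% = wells lacking enzyme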
Target sequence (Q92743 whole entry, looked up): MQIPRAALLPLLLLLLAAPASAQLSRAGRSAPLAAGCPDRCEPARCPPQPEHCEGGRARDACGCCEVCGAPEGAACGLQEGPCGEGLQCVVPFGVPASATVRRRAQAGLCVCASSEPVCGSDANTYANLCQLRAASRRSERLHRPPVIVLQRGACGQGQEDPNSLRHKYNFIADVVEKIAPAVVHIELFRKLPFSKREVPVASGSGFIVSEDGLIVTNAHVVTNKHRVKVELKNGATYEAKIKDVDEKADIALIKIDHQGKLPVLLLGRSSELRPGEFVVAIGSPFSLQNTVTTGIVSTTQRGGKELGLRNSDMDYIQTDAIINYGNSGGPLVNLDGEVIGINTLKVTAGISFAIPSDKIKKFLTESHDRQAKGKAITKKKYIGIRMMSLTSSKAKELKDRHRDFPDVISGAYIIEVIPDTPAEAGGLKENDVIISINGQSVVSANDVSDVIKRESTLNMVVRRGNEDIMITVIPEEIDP
TCR-CD3 inh: inhibitors of human TCR-CD3 interaction, primary screen, biochemical, fluorescence, TAMRA-labeled TCR probe; T-cell receptor (TCR); inhibition, % at 9.4 µM; hit rate 0.37% among 360,000; AID 651800, 2012; in the data active = inhibition above about 19%;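 also: recombinant mutant TCR 2C K166C tagged with TAMRA read by polarization; 0% = receptor in buffer alone and 100% = receptor with positive control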
SIAE primary: human SIAE inhibitors, primary screen, biochemical, fluorescence polarization, FP-Rh probe, 1536-well HTS | Sialate O-acetylesterase (Homo sapiens), Q9HAT2 | SIAE FP-Rh probe binding | inhibition, % at 9.66 µM | AID 1053197, 2014 | hit rate 0.69% among 370,000;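 active = inhibition above a cutoff: mean of compounds within the control limits plus 3 SD of those, cut at about 17% in these data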;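 also: 0% = plate median of compound wells and 100% = probe without SIAE protein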
PRMT1 FP inh: PRMT1 methyltransferase inhibitors, primary screen, biochemical, fluorescence polarization. Protein arginine N-methyltransferase 1 (Homo sapiens), Q99873. AID 652257, 2013. recombinant PRMT1, activity-based probe fluorescence polarization. inhibition, % at 2.79 µM. hit rate 1.3% among 370,000;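 active = inhibition above about 21% made by adding two undisclosed values, limit read from the data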
SIAE inh conf: human SIAE inhibitors, retest, confirmation, biochemical, fluorescence polarization, FP-Rh probe, triplicate | SIAE FP-Rh activity-based probe | shares compounds with SIAE primary | hit rate 13% among 2,300 | AID 1117263, 2014 | inhibition, % at 9.66 µM;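 active = mean inhibition of the replicates above the hit cutoff set in the primary screen, cut at about 17% in these data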;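 also: 0% = SIAE with DMSO and probe and 100% = probe without SIAE; inhibitors lower polarization as more probe stays unbound to SIAE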
Active calls of the source: *.

Cc1ccc(NC(=Nc2ccc(Br)cc2)N2CCOCC2)cc1C was read as mABHD4 FP -0.1, HTRA1 inh -2.6, TCR-CD3 inh -4.5, SIAE primary 17.6*, PRMT1 FP inh -7.8 and SIAE inh conf -1.6.
Cc1nc2ccc(S(=O)(=O)NCC(=O)NCc3ccc(F)cc3)cc2s1 was read as mABHD4 FP 0.3, SIAE primary -0.1 and PRMT1 FP inh 4.5.
For COc1ccc(NC(=O)CSc2ccc(-c3ccco3)nn2)cc1OC the results were mABHD4 FP 2.0, HTRA1 inh 4.6, TCR-CD3 inh 1.6, SIAE primary 18.5*, PRMT1 FP inh 12.4 and SIAE inh conf -2.0.
`CC(=O)Oc1cccc(C2C3=C(CC(C)(C)CC3=O)Nc3ccccc3N2C(C)=O)c1` (centres undefined) gave mABHD4 FP 4.6, HTRA1 inh 2.1, TCR-CD3 inh 0.7, SIAE primary 1.4 and PRMT1 FP inh -4.8.
Cc1ccc(NC(=S)NNC(=S)Nc2ccc(C)cc2C)cc1 was read as mABHD4 FP 10.7, HTRA1 inh -6.6, TCR-CD3 inh -2.5, SIAE primary 18.3*, PRMT1 FP inh 4.8 and SIAE inh conf 5.2.
For O=C(O)c1cccc(Cn2c(Cl)c(/C=N/NC(=O)c3ccccc3)sc2=O)c1 the results were mABHD4 FP -0.8, HTRA1 inh 2.5, TCR-CD3 inh 4.7, SIAE primary 0.8 and PRMT1 FP inh 7.3.
CCCC(=O)NC(c1ccc(OC)cc1)c1ccc2cccnc2c1O (centres undefined) was read as mABHD4 FP 4.1, HTRA1 inh 26.7, TCR-CD3 inh -4.8, SIAE primary 12.4 and PRMT1 FP inh -2.1.
CCCS(=O)(=O)NC(=O)C1(C)CCN(C(=O)CSc2ccccc2)C1 (centres undefined) was read as mABHD4 FP 5.1, TCR-CD3 inh -5.0, SIAE primary 19.9*, PRMT1 FP inh 2.9 and SIAE inh conf -0.4.
N#C[C@H](N)[C@H]1O[C@@H](n2ccc(=O)[nH]c2=O)[C@H](O)[C@@H]1O was read as mABHD4 FP 9.8, TCR-CD3 inh 6.0, SIAE primary -0.2 and PRMT1 FP inh 14.5.
Nc1[nH]c(C(=O)c2ccccc2)c(-c2cc(F)ccc2Br)c1C(=O)NCCc1c[nH]c2ccccc12 was read as mABHD4 FP -2.0, TCR-CD3 inh -2.2, SIAE primary 4.1 and PRMT1 FP inh -1.1.
Cn1c(SCC(=O)NC(=O)c2cccc([N+](=O)[O-])c2)nnc1-c1ccc(F)cc1 was read as mABHD4 FP -3.1, HTRA1 inh 0.6, TCR-CD3 inh 7.5, SIAE primary 22.8*, PRMT1 FP inh 1.7 and SIAE inh conf 4.6.
Screening CCC(=O)NC(c1ccco1)c1cc(Br)c2cccnc2c1O (centres undefined) returned mABHD4 FP 19.9, TCR-CD3 inh -2.3, SIAE primary 18.8*, PRMT1 FP inh -5.6 and SIAE inh conf 10.6.
Screening COc1cc(/C=N/NC(=O)c2ccc(CSc3nc4ccccc4[nH]3)cc2)ccc1O returned mABHD4 FP -22.4, TCR-CD3 inh -6.6, SIAE primary 18.6*, PRMT1 FP inh 1.8 and SIAE inh conf 2.9.
Cc1cc(C(=O)O[C@@H]2CCC[C@@]3(C(=O)N(Cc4ccccc4)c4ccccc43)[C@H]2NC(=O)CCc2ccccc2)no1 was read as mABHD4 FP -6.0, SIAE primary 2.9 and PRMT1 FP inh -3.9.
Screening S=C(Nc1ccc2nsnc2c1)NC1CCCCC1 returned mABHD4 FP -5.0, HTRA1 inh 1.2, TCR-CD3 inh -0.8, SIAE primary 18.6*, PRMT1 FP inh 0.8 and SIAE inh conf 2.4.
Screening COc1cc(/C=N/N2C(=O)CSC2=S)ccc1O returned mABHD4 FP -50.4, HTRA1 inh -54.8, TCR-CD3 inh -17.4, SIAE primary -22.9 and PRMT1 FP inh 15.7.
For CC(=O)c1cc(-c2ccccc2S(=O)(=O)NC(C)(C)C)c(=O)n2c1CCC2 the results were mABHD4 FP 8.2, SIAE primary 1.3 and PRMT1 FP inh 1.4.
Screening COc1ccc(C(=O)OCC(=O)c2ccc(CNC(C)=O)s2)cc1 returned mABHD4 FP 3.0, HTRA1 inh 0.0, TCR-CD3 inh 6.0, SIAE primary 24.0*, PRMT1 FP inh -1.9 and SIAE inh conf -1.0.
Screening Cc1ccccc1NC(=O)Cn1nnc(-c2ccncc2)n1 returned mABHD4 FP 3.0, SIAE primary 1.0 and PRMT1 FP inh 1.9.
Screening COc1ccc(/C=C/C(Cc2cccc(C(C)=O)c2)c2ccc(C)cc2)cc1 (centres undefined) returned mABHD4 FP -2.9, SIAE primary 0.6 and PRMT1 FP inh 6.2.
CCN(CC)c1ccc(/C=N/NC(=O)c2nnn(-c3nonc3N)c2C(C)C)c(O)c1 was read as mABHD4 FP 18.0, HTRA1 inh 35.1, TCR-CD3 inh -5.1, SIAE primary 17.2*, PRMT1 FP inh 10.2 and SIAE inh conf 4.5.
Cc1ncc(CO)c(/C=N/NC(=S)Nc2ccc(C(C)C)cc2)c1O was read as mABHD4 FP 10.7, HTRA1 inh 29.3, TCR-CD3 inh 14.0, SIAE primary 17.5*, PRMT1 FP inh 0.9 and SIAE inh conf 14.8.
`COC(=O)[C@H]1C[C@@]2(C)c3ccccc3N(S(=O)(=O)c3ccccc3)[C@H]2N1C(=O)CNC1CCCCC1` gave mABHD4 FP 1.7, SIAE primary 2.9 and PRMT1 FP inh 1.6.
COc1ccc(CNc2ncc(-c3ccc(F)cc3)n2C)c2ccccc12 was read as mABHD4 FP 15.4, HTRA1 inh -13.6, TCR-CD3 inh 3.5, SIAE primary 17.8*, PRMT1 FP inh -3.7 and SIAE inh conf 8.3.
COc1ccc(NC(=O)Cc2ccsc2)c(OC)c1 was read as mABHD4 FP 5.8, HTRA1 inh 5.4, TCR-CD3 inh 0.0, SIAE primary 18.0*, PRMT1 FP inh -0.1 and SIAE inh conf -1.5.
COc1ccccc1NC(=O)Nc1ccc(NC(=O)c2ccccc2O)cc1 was read as mABHD4 FP -15.8, HTRA1 inh -11.6, TCR-CD3 inh 1.2, SIAE primary 51.0*, PRMT1 FP inh -1.6 and SIAE inh conf 26.1*.
Screening CCOc1ccc(S(=O)(=O)Nc2ccc(C(=O)NNC(=O)c3ccncc3)cc2)cc1 returned mABHD4 FP -1.4, HTRA1 inh 4.1, TCR-CD3 inh -0.9, SIAE primary -2.3 and PRMT1 FP inh -3.1.
Cc1ccc(-n2c(SCC(=O)Nc3ccc(Oc4ccccc4)cc3)nnc2-c2ccco2)cc1 was read as mABHD4 FP -7.6, SIAE primary -0.4 and PRMT1 FP inh -0.5.
